≈ marks a conversion by molar mass, not a printed value. Calls of active or inactive are those of the source. The calls are words filed in the database; no cut-off is given here.
Legend:
HL-60 = test: Inhibition of human myeloid leukemia HL60 cell viability; format: functional, cell-based
NIH3T3 = test: Cytotoxicity against mouse embryonic fibroblast NIH3T3 cell line; format: functional, cell-based
LOX IMVI [1] = test: Cytotoxicity against human melanoma cancer LOXIMVI cell line; format: functional
Procedure, shortened: (§1)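 Cells grown 24 h at 37 °C in RPMI 1640 with 5% FBS and 2 mM L-glutamine before dosing. Compounds were diluted from DMSO stocks to 10^-8 to 10^-4 M (five log concentrations) and incubated 48 h. Cells were TCA-fixed and stained with sulforhodamine B, with OD read at 515 nm. GI50, TGI and LC50 come from percent growth versus log concentration curves.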

HCT-15 [2] = test: Cytotoxicity against human colon cancer HCT15 cell line; format: functional; conditions: for CC50: read-out: LC50 (the source's name); procedure, shortened: as §1
[3] = Solubility in phosphate buffer at 37 degC; format: physicochemical
Procedure, shortened: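 Maximum solubility was measured in 0.1 M phosphate buffer at pH 7.4 and 37 °C.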

OVCAR-3 [4] = test: Cytotoxicity against human ovarian cancer OVACAR3 cell line; format: functional; conditions: for CC50: read-out: LC50 (the source's name); procedure, shortened: as §1
CAKI-1 [5] = test: Cytotoxicity against human renal cancer CAKI1 cell line; format: functional; conditions: for CC50: read-out: LC50 (the source's name); procedure, shortened: as §1
CAKI-1 [6] = test: Cytotoxicity against human renal cancer CAKI1 cell line at 100 uM; format: functional, cell-based; procedure, shortened: as §1
LOX IMVI [7] = test: Cytotoxicity against human melanoma cancer LOXIMVI cell line at 100 uM; format: functional, cell-based; procedure, shortened: as §1
HCT-15 [8] = test: Cytotoxicity against human colon cancer HCT15 cell line at 100 uM; format: functional, cell-based; procedure, shortened: as §1
OVCAR-3 [9] = test: Cytotoxicity against human ovarian cancer OVACAR3 cell line at 100 uM; format: functional, cell-based; procedure, shortened: as §1

| Structure (SMILES) | IC50 (HL-60) | IC50 (NIH3T3) | GI50 (LOX IMVI [1]) | TGI (LOX IMVI [1]) | GI50 (HCT-15 [2]) | TGI (HCT-15 [2]) | CC50 (HCT-15 [2]) | solubility [3] | GI50 (OVCAR-3 [4]) | TGI (OVCAR-3 [4]) | CC50 (OVCAR-3 [4]) | GI50 (CAKI-1 [5]) | TGI (CAKI-1 [5]) | CC50 (CAKI-1 [5]) | Activity (CAKI-1 [6]) | Activity (LOX IMVI [7]) | Activity (HCT-15 [8]) | Activity (OVCAR-3 [9]) | LC50 (concentration giving 50% net cell kill) (LOX IMVI [1]) |
| --- | --- | --- | --- | --- | --- | --- | --- | --- | --- | --- | --- | --- | --- | --- | --- | --- | --- | --- | --- |
| CNc1ccc(C(=O)Oc2cc(O/N=[N+](\[O-])N(C)C)c([N+](=O)[O-])cc2[N+](=O)[O-])cc1 | 6.3 µM | 5.6 µM | 1.9 µM | 4.4 µM | 2 µM | 5.3 µM | 19 µM | < 2 µM | 2.6 µM | 6.9 µM | 2.6 µM | 1.8 µM | 4 µM | 8.9 µM |  |  |  |  |  |
| CN(c1cccc(C(=O)O)c1)c1cc(O/N=[N+](\[O-])N(C)C)c([N+](=O)[O-])cc1[N+](=O)[O-] | 11.6 µM | 83 µM |  |  |  |  |  | 3000 µM (≈ 1260 µg/mL) |  |  |  |  |  |  | inactive | inactive | inactive | inactive |  |
| CN(C)/[N+]([O-])=N/Oc1cc(Nc2ccc(C(=O)O)cc2)c([N+](=O)[O-])cc1[N+](=O)[O-] | 9.1 µM | 73 µM |  |  |  |  |  | > 3000 µM | 5.5 µM | 9 µM | 100 µM |  |  |  |  |  |  |  |  |
| CN(C)/[N+]([O-])=N/Oc1cc(Nc2cccc(C(=O)O)c2)c([N+](=O)[O-])cc1[N+](=O)[O-] |  | 80 µM |  |  | 20 µM | 36 µM | 68 µM | > 2000 µM | 3.9 µM | 30 µM | 58 µM | 2.2 µM | 51 µM | > 100 µM |  |  |  |  | 60 µM |

From ChEMBL document CHEMBL1149433, “PABA/NO as an anticancer lead: analogue synthesis, structure revision, solution chemistry, reactivity toward glutathione, and in vitro activity” (J Med Chem, 2006)
